Measurements collected from several papers.
Each line is one published result; the experiments were not run side by side.
BCHE: Cholinesterase (BCHE, Homo sapiens, UniProt P06276)
MC4R: Melanocortin receptor 4 (MC4R, Homo sapiens, UniProt P32245)
Oprk1: Kappa-type opioid receptor (Oprk1, Mus musculus, UniProt P33534)

| Structure (SMILES) | target | effect on | mode | method | quantity | result |
| --- | --- | --- | --- | --- | --- | --- |
| COc1cc2c(cc1OC)CN(CCc1ccc(NC(=O)c3cccc4c(=O)c5cccc(OC)c5[nH]c34)cc1)CC2 | Muscarinic acetylcholine receptor M5 (CHRM5, Homo sapiens, UniProt P08912) | cell-free assay |  |  | Ki | > 10 µM |
| CC(C)c1cc2c(c(O)c1O)[C@@]13CCCC(C)(C)[C@@H]1[C@@H](O)[C@@H]2OC3=O | BCHE | enzyme activity | inhibitor |  | IC50 | 0.00141 µM |
| CC(=O)N[C@H]1[C@@H](O[C@@H]2O[C@H](C[C@@H](O)[C@H]3O[C@@H](n4ccc(=O)[nH]c4=O)[C@H](O)[C@@H]3O)[C@H](O)[C@H](O)[C@H]2NC(=O)/C=C/CCCCCCCCCC(C)C)O[C@H](CO)[C@@H](O)[C@@H]1O | UDP-N-acetylglucosamine--dolichyl-phosphate N-acetylglucosaminephosphotransferase (Homo sapiens, UniProt Q9H3H5) | enzyme activity | inhibitor |  | IC50 | 1.53 µM |
| C=CCOc1ccc(C(=O)/C=C/c2ccc(OC)cc2)c(OS(=O)(=O)c2ccccc2[N+](=O)[O-])c1I | BCHE | enzyme activity | inhibitor |  | IC50 | 14.2 µM |
| CCCC[C@H](NC(C)=O)C(=O)N[C@H]1CC(=O)NCCCC[C@@H](C(=O)N2CCC[C@@H]2C(=O)N[C@@H](C(=O)N2CCC[C@@H]2C(N)=O)C(C)C)NC(=O)[C@H](Cc2c[nH]c3ccccc23)NC(=O)[C@H](CCCNC(=N)N)NC(=O)[C@@H](Cc2ccccc2)NC(=O)[C@@H]2CCCN2C1=O | MC4R | cAMP | agonist |  | EC50 | 0.00089 µM |
| CC(C)[C@@H](CN1CCc2ccccc2C1)NC(=O)Cc1c[nH]c2ccccc12 | Oprk1 | ligand displacement |  | radioligand | Ki | 2.75 µM |
| CC(C)c1cc2c(c(O)c1O)[C@@]13CCCC(C)(C)[C@@H]1C[C@@H]2OC3=O | BCHE | enzyme activity | inhibitor |  | IC50 | 0.00095 µM |
| COc1c2c(cc3c1-c1c(cc4c(c1OC)OCO4)C[C@H](C)[C@H](C)C3)OCO2 | BCHE | enzyme activity | inhibitor | Ellman | IC50 | > 100 µM |
| CSCC[C@H](NC(=O)[C@H](CCCNC(=N)N)NC(=O)[C@H](Cc1ccc(O)cc1)NC(=O)[C@@H]1CCCN1C(=O)CNC(=O)[C@H](CCC(=O)O)NC(=O)[C@H](Cc1c[nH]cn1)NC(=O)[C@H](CCCCN)NC(=O)[C@H](CCCCN)NC(=O)[C@H](CCC(=O)O)NC(=O)[C@H](C)N)C(=O)N[C@@H](CCC(=O)O)C(=O)N[C@@H](Cc1c[nH]cn1)C(=O)N[C@@H](Cc1ccccc1)C(=O)N[C@@H](CCCNC(=N)N)C(=O)N[C@@H](Cc1c[nH]c2ccccc12)C(=O)NCC(=O)N[C@@H](CO)C(=O)N1CCC[C@H]1C(=O)N1CCC[C@H]1C(=O)N[C@@H](CCCCN)C(=O)N[C@@H](CC(=O)O)C(=O)O | MC4R | reporter gene | agonist | luciferase | EC50 | 0.00146 µM |
| COc1cc(/C=C/C(=O)O)ccc1OCc1cn(CC(=O)Nc2ccc(Cl)cc2Cl)nn1 | BCHE | enzyme activity | inhibitor | Ellman | IC50 | 12 µM |
| C=CCOc1ccc(C(=O)/C=C/c2ccc(OC)cc2)c(OS(C)(=O)=O)c1I | BCHE | enzyme activity | inhibitor |  | IC50 | 53.8 µM |
| CC(C)c1cc2c(c(O)c1O)[C@@]13CCCC(C)(C)[C@@H]1[C@H](OC3=O)[C@H]2O | BCHE | enzyme activity | inhibitor |  | IC50 | 0.00075 µM |
| C=CCOc1ccc(C(=O)/C=C/c2ccc(OC)cc2)c(O)c1I | BCHE | enzyme activity | inhibitor |  | IC50 | 22.4 µM |
| CC(C)c1cc2c(c(O)c1O)[C@@]1(C(=O)O)CCCC(C)(C)[C@@H]1CC2 | BCHE | enzyme activity | inhibitor | absorbance | Ki | 0.00049 µM |
| CC(C)[C@H](CN1CCc2ccccc2C1)NC(=O)c1cccc(-c2cccc(O)c2)c1 | Oprk1 | ligand displacement |  | radioligand | Ki | 0.87 µM |
| C=CCOc1ccc(C(=O)/C=C/c2ccc(OC)cc2)c(OS(=O)(=O)c2ccc(F)cc2)c1I | BCHE | enzyme activity | inhibitor |  | IC50 | 11.3 µM |
